Calls of active or inactive are those of the source. The calls are words filed in the database; no cut-off is given here.
Key:
KOPN-8 [1] = test: Induction of apoptosis in human KOPN8 cells assessed as viable cells at 10 uM after 24 hrs by Annexin V-FITC/propidium iodide staining-based flow cytometry (reference value: 85.2%); format: functional; details: KOPN-8, 24 h, read-out: Activity
How it was run: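 KOPN-8 cells were treated for 24 h, with a DMSO vehicle control and a staurosporine positive control. Cells were stained with FITC-Annexin V and propidium iodide and analysed by flow cytometry. Quadrant gating separated viable, early apoptotic, late apoptotic (Q2) and necrotic populations.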

KOPN-8 [2] = test: Induction of apoptosis in human KOPN8 cells assessed as effect on Mcl-1 level at 30 uM pre-treated with NAC for 1 hr and measured after 24 hrs by Western blot analysis relative to control; format: functional
How it was run: (§1)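 KOPN-8 cells were exposed to compound for 3 h and 24 h, with or without N-acetylcysteine added to a parallel set as antioxidant. Lysates were analysed by Western blot for cleaved PARP, Mcl-1, Ser-2-phosphorylated RNAPII CTD, cMyc, total Rb and pRb. Signals were compared against controls for dose-dependent change.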

KOPN-8 [3] = test: Induction of apoptosis in human KOPN8 cells assessed as effect on Mcl-1 level at 10 uM after 24 hrs by Western blot analysis relative to control; format: functional
How it was run: (§2)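 KOPN-8 cells were treated at 10–100 µM final, with or without N-acetylcysteine co-addition, for 3 h and 24 h. Lysates were analysed by Western blot for PARP cleavage, Mcl-1, phospho-Ser2 RNAPII CTD, c-Myc, total Rb and pRb. Levels are relative to the vehicle control.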

[4] = target: T1, Retinoblastoma-associated protein (Homo sapiens) (UniProt P06400); test: Inhibition of Rb phosphorylation in human KOPN8 cells assessed as ratio of phosphorylated Rb to total Rb levels at 100 uM pre-treated with NAC for 1 hr and measured after 24 hrs by Western blot analysis relative to control; format: cell-based
T1 sequence (whole entry): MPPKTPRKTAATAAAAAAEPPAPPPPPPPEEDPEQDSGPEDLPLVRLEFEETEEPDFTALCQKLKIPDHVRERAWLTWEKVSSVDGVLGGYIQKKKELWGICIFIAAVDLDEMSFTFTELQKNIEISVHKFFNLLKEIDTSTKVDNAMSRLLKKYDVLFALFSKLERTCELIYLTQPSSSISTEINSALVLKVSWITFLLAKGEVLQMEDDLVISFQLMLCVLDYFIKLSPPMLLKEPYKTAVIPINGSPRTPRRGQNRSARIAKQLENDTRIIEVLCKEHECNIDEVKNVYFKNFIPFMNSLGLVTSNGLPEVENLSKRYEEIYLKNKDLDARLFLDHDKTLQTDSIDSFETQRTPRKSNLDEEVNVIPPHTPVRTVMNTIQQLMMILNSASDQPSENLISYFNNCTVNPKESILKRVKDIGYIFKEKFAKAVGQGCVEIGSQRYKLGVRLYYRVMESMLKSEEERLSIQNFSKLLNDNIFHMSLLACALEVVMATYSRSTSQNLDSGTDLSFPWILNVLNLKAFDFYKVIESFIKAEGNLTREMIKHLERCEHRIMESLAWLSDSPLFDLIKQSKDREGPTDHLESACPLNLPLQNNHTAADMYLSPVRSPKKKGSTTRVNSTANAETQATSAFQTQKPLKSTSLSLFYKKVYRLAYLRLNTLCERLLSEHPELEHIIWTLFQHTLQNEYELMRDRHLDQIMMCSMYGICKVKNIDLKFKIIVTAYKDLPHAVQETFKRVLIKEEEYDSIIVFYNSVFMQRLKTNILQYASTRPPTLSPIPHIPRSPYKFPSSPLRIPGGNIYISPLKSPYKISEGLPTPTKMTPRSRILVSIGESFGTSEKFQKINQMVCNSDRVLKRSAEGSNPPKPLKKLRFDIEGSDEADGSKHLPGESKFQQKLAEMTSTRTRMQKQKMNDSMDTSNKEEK
How it was run: (§3)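 KOPN-8 pre-B ALL cells were treated for 3 h and 24 h, with or without N-acetyl cysteine added to a parallel set of cells as an antioxidant/ROS quencher. Lysates were analysed by Western blot for phosphorylated Rb and total Rb. The same blots also probed PARP cleavage, Mcl-1, Ser-2-phosphorylated RNAPII CTD and cMyc.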

Homo sapiens [5] = organism: Homo sapiens; test: Inhibition of RNA polymerase 2 C-terminal domain phosphorylation at Ser2 residue in human KOPN8 cells at 100 uM after 24 hrs by Western blot analysis relative to control; format: cell-based; how it was run: as §1
KOPN-8 [6] = test: Effect on c-Myc expression in human KOPN8 cells at 100 uM after 3 hrs by Western blot analysis relative to control; format: functional; how it was run: as §2
KOPN-8 [7] = test: Effect on c-Myc expression in human KOPN8 cells at 30 uM after 24 hrs by Western blot analysis relative to control; format: functional; how it was run: as §2
KOPN-8 [8] = test: Induction of apoptosis in human KOPN8 cells assessed as upregulation of cleaved PARP level after 3 to 24 hrs by Western blot analysis; format: functional, cell-based; how it was run: as §1
Homo sapiens [9] = organism: Homo sapiens; test: Inhibition of RNA polymerase 2 C-terminal domain phosphorylation at Ser2 residue in human KOPN8 cells at 10 uM after 24 hrs by Western blot analysis relative to control; format: cell-based; how it was run: as §1
KOPN-8 [10] = test: Effect on c-Myc expression in human KOPN8 cells at 10 uM after 24 hrs by Western blot analysis relative to control; format: functional; how it was run: as §2
KOPN-8 [11] = test: Cell cycle arrest in human KOPN8 cells assessed as accumulation at S phase at 10 uM after 24 hrs by propidium iodide staining-based flow cytometry (reference value: 66.56%); format: functional
How it was run: (§4)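 KOPN-8 cells treated 24 h alongside a DMSO vehicle and a staurosporine (2.0 µM) positive control. Apoptosis was scored by FITC Annexin V / propidium iodide flow cytometry with quadrant gating (early, late apoptotic). DNA content was measured by PI staining to give the percentage of cells in G0/G1, S and G2/M. Groups were compared by t-test; error bars are SD.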

KOPN-8 [12] = test: Cell cycle arrest in human KOPN8 cells assessed as accumulation at G0/G1 phase at 5 uM after 24 hrs by propidium iodide staining-based flow cytometry (reference value: 24.77%); format: functional; how it was run: as §4
SUP-B15 [13] = test: Induction of apoptosis in human SUP-B15 cells assessed as late apoptotic cells at 5 uM after 24 hrs by Annexin V-FITC/propidium iodide staining-based flow cytometry (reference value: 2.2%); format: functional
[14] = target: T1, Retinoblastoma-associated protein (Homo sapiens); test: Inhibition of Rb phosphorylation in human KOPN8 cells assessed as ratio of phosphorylated Rb to total Rb levels at 0.5 uM after 3 hrs by Western blot analysis relative to control; format: cell-based; how it was run: as §3
[15] = target: T1, Retinoblastoma-associated protein (Homo sapiens); test: Inhibition of Rb phosphorylation in human KOPN8 cells assessed as ratio of phosphorylated Rb to total Rb levels at 0.5 uM after 24 hrs by Western blot analysis relative to control; format: cell-based; how it was run: as §1
KOPN-8 [16] = test: Induction of apoptosis in human KOPN8 cells assessed as upregulation of cleaved PARP level at 0.5 uM after 3 hrs by Western blot analysis; format: functional, cell-based; how it was run: as §1
SUP-B15 [17] = test: Induction of apoptosis in human SUP-B15 cells assessed as viable cells at 5 uM after 24 hrs by Annexin V-FITC/propidium iodide staining-based flow cytometry (reference value: 82.8%); format: functional; details: SUP-B15, 24 h, read-out: Activity
SUP-B15 [18] = test: Induction of apoptosis in human SUP-B15 cells assessed as early apoptotic cells at 5 uM after 24 hrs by Annexin V-FITC/propidium iodide staining-based flow cytometry (reference value: 0.1%); format: functional

| Structure (SMILES) | viability at 10 µM (KOPN-8 [1]) [%] | fold change (FC) (KOPN-8 [2]) | fold change (FC) (KOPN-8 [3]) | fold change (FC) [4] | fold change (FC) (Homo sapiens [5]) | fold change (FC) (KOPN-8 [6]) | fold change (FC) (KOPN-8 [7]) | Activity (KOPN-8 [8]) | fold change (FC) (Homo sapiens [9]) | fold change (FC) (KOPN-8 [10]) | Activity (KOPN-8 [11]) [%] | Activity (KOPN-8 [12]) [%] | Activity (SUP-B15 [13]) [%] | fold change (FC) [14] | fold change (FC) [15] | Activity (KOPN-8 [16]) | viability at 5 µM (SUP-B15 [17]) [%] | Activity (SUP-B15 [18]) [%] |
| --- | --- | --- | --- | --- | --- | --- | --- | --- | --- | --- | --- | --- | --- | --- | --- | --- | --- | --- |
| COc1ccc(-c2c(I)c(=O)c3c(OC)cc(OC)cc3n2S(=O)(=O)c2ccc(OC)cc2)cc1 | 8.5 | 0.7 | 1.1 | 1.2 | 0.2 | 0.2 | 0.9 | Dose-dependent effect | 1.8 | 1.3 | 25.66 | – | – | – | – | – | – | – |
| CN(C)C(=O)c1cc2cnc(Nc3ccc(N4CCNCC4)cn3)nc2n1C1CCCC1 [RIBOCICLIB] | – | – | – | – | – | – | – | – | – | – | – | 45.66 | 22.5 | 1 | 0.9 | Active | 35.4 | 0.3 |

Source: ChEMBL document CHEMBL4196009, “Novel vitexin-inspired scaffold against leukemia” (Eur J Med Chem, 2018)
